Compounds with a hit are over-represented: about 1.6% of the library has one in this group of screens.
MT1-MMP act inh – blockers of MT1-MMP proenzyme processing, primary screen, HT1080 RFP-PRO-GFP cells, GFP/RFP fluorescence | Matrix metalloproteinase-14 (Homo sapiens), P50281 | GFP/RFP ratio fluorescence, overnight; percent of plate control window, DMSO zero | GFP/RFP ratio change, % at 20 µM | 0.061% of 360,000 active;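 active = GFP/RFP ratio change of at least 30% with cell ATP level not reduced by more than half and red fluorescence within 50% of control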
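Assay system: HT1080 RFP-PRO-GFP cells. Benchmarks: DMSO vehicle wells and RFP-L50D-GFP reporter cell wells. Times: overnight cell settling, then overnight compound exposure, 37 °C, 5% CO2. Compound: 20 µM single dose, 1% DMSO. Read-out basis: GFP/RFP fluorescence ratio.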
ADAM17 inh – ADAM17 inhibitors, primary screen, biochemical, QFRET; recombinant ADAM17, EDANS/DABCYL FRET peptide cleavage; inhibition, % at 6.95 µM; 0.83% of 370,000 active; AID 720648, 2013;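 active = inhibition above the mean of compounds lying between control limits plus 3 SD, set per campaign, cut at about 8.5% in these data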;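 note: 0% = DMSO-only wells as the low control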
Tn6 DDE FP – inhibitors of Tn6 peptide binding to fibrin DD(E), primary screen, biochemical, fluorescence polarization, human fibrin, Tn6 probe | inhibition, % at 8.3 µM | 0.21% of 370,000 active | Fibrin DD(E) TRITC-Tn6 fluorescence polarization displacement;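 active = inhibition above a per-campaign cutoff: mean of compounds within control limits plus 3 SD, cut at about 15% in these data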;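 note: 0% = median of all compound wells on the plate and 100% = blocking peptide control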
ADAM10 inh – human ADAM10 inhibitors, primary screen, biochemical, QFRET, HTS; AID 720582, 2013; Disintegrin and metalloproteinase domain-containing protein 10 (Homo sapiens), O14672; recombinant ADAM10, EDANS/DABCYL FRET peptide cleavage, 3 h; inhibition, % at 7 µM; 0.62% of 370,000 active;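 active = inhibition above a per-campaign cutoff equal to the mean of compounds falling between control-based bounds plus 3 SD, cut at about 20% in these data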;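 note: 0% = DMSO wells while the 100% control is not disclosed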
Target sequence (O14672 214-748 limits assumed): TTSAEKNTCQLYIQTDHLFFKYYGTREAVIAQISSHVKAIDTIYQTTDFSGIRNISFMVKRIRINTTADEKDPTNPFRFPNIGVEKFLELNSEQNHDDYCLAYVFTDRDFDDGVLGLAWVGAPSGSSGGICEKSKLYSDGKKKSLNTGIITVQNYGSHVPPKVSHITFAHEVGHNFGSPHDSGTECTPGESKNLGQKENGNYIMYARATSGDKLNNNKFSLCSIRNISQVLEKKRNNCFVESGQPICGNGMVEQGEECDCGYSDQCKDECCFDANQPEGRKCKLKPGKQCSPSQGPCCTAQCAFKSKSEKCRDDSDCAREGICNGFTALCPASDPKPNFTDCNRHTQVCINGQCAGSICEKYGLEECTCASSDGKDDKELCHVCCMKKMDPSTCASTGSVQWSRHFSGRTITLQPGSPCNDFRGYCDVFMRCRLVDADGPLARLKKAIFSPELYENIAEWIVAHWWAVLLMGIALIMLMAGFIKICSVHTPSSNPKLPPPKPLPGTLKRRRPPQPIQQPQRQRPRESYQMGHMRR
DDE Tn7 FP inh – inhibitors of Tn7 peptide binding to fibrin DD(E), primary screen, biochemical, fluorescence polarization, human fibrin, Tn7 probe; 0.13% of 370,000 active; inhibition, % at 8.3 µM; FP displacement of FITC-Tn7 peptide from fibrin DD(E); 0% = median of compound wells per plate; Fibrinogen beta chain (Homo sapiens), P02675;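 active = inhibition above the mean of compounds falling within the control limits plus 3 SD of them, cut at about 14% in these data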;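 note: 0% = plate median of compound wells and 100% = 10 µM Aha-Tn7 peptide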
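Also added: labelled Tn7 tracer, 0.1 µM; Assay system: human fibrin DD(E) protein; Amount: 2 µM fibrin DD(E); Schedule: 10 min compound pre-incubation, 3 h probe incubation at room temperature; Repeats: one replicate per compound; Read-out basis: percent inhibition; Measured by: fluorescence polarization of the labelled Tn7 tracer.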
ADAM10 confirm – human ADAM10 inhibitors, confirmation, biochemical, QFRET, triplicate; ADAM10 QFRET peptide cleavage, EDANS fluorescence; 1% of 2,100 active; inhibition, % at 6.95 µM; shares compounds with ADAM10 inh; AID 743208, 2013;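 active = inhibition above about 20% chosen separately for each screening run, limit read from the data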;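 note: 0% = DMSO wells and 100% = marimastat wells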
ADAM17 counter – ADAM17 inhibitors, counter-screen for ADAM10 exosite inhibitor project, biochemical, QFRET, high throughput. shares compounds with ADAM10 inh. ADAM17 QFRET peptide cleavage, EDANS fluorescence. inhibition, % at 6.95 µM. 0.5% of 2,100 active. AID 743214, 2013;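 active = mean triplicate inhibition above the solvent-only control wells' mean plus 3 SD, cut at about 12% in these data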;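 note: 0% = DMSO wells and 100% = marimastat wells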
ADAM10 counter – ADAM10 inhibitors, counter-screen for ADAM17 exosite inhibitor project, biochemical, FRET, human ADAM10; recombinant ADAM10, EDANS/DABCYL FRET peptide cleavage, 3 h; shares compounds with ADAM17 inh; inhibition, % at 6.95 µM; AID 743256, 2014; 47% of 2,900 active;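 active = mean inhibition over the triplicate runs exceeds the activity threshold set in the earlier primary screen, cut at about 20% in these data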;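 note: 0% = DMSO wells and 100% = marimastat wells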
ADAM17 confirm – ADAM17 inhibitors, hit retest, confirmation, biochemical, QFRET peptide cleavage. recombinant ADAM17, EDANS/DABCYL QFRET peptide cleavage. shares compounds with ADAM17 inh. inhibition, % at 6.95 µM. 65% of 2,900 active. AID 743257, 2014;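 active = mean inhibition across replicates above the hit cutoff set in the primary screen, cut at about 8.5% in these data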;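 note: 0% = DMSO wells and 100% = marimastat wells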
* hit, by the source's call.

Results for O=C(CN1CCN(c2ccccc2O)CC1)Nc1cc(S(=O)(=O)N2CCCC2)ccc1Cl ?
MT1-MMP act inh: 1; ADAM17 inh: 8.9*; Tn6 DDE FP: -6; ADAM10 inh: 29*; DDE Tn7 FP inh: -4; ADAM10 confirm: 7; ADAM17 counter: 3; ADAM10 counter: 13; ADAM17 confirm: 11*

How did COc1ccc(CNC(=O)C(C)n2ccc3cc(S(=O)(=O)N4CCCCCC4)ccc32)cc1 (configuration not stated) do in these assays?
MT1-MMP act inh: 1; ADAM17 inh: 12*; Tn6 DDE FP: -12; ADAM10 inh: 28*; DDE Tn7 FP inh: -1; ADAM10 confirm: 3; ADAM17 counter: 2; ADAM10 counter: 22*; ADAM17 confirm: 16*

What do the screens show for `CC(C)Cn1c(=O)cc(N2CCN(c3cccc(C(F)(F)F)c3)CC2)[nH]c1=O`?
ADAM17 inh: 0; Tn6 DDE FP: -3; ADAM10 inh: -2; DDE Tn7 FP inh: -9

How did O=[N+]([O-])c1cccnc1N1CCC(c2cc(-c3ccc(Cl)cc3Cl)n[nH]2)CC1 do in these assays?
MT1-MMP act inh: 5; ADAM17 inh: 11*; Tn6 DDE FP: -6; ADAM10 inh: 30*; DDE Tn7 FP inh: 4; ADAM10 confirm: 8; ADAM17 counter: 2; ADAM10 counter: 31*; ADAM17 confirm: 17*

How did CC1CCCCN1C(=O)Cn1nnc(-c2cccnc2)n1 (configuration not stated) do in these assays?
MT1-MMP act inh: -27; ADAM17 inh: -3; Tn6 DDE FP: 6; ADAM10 inh: -6; DDE Tn7 FP inh: 2

What do the screens show for `CCOc1ccc2nc(N(CCCN(C)C)C(=O)c3ccc4c(c3)CCCC4)sc2c1`?
ADAM17 inh: -3; Tn6 DDE FP: 4; ADAM10 inh: -5; DDE Tn7 FP inh: 2

Results for CCCCCN1CCCCC(NC(=O)C2CCCCC2)C1=O (configuration not stated) ?
ADAM17 inh: -6; Tn6 DDE FP: 1; ADAM10 inh: -11; DDE Tn7 FP inh: -2

Results for COc1ccc(C(=O)NC(=S)NNC(=O)[C@H]2C[C@@H]2c2ccccc2)cc1OC ?
MT1-MMP act inh: -1; ADAM17 inh: 11*; Tn6 DDE FP: 6; ADAM10 inh: 32*; DDE Tn7 FP inh: 0; ADAM10 confirm: 3; ADAM17 counter: 3; ADAM10 counter: -18; ADAM17 confirm: -1

What do the screens show for `CCOC(=O)c1ccc(NC(=S)NCCc2ccccc2)cc1`?
MT1-MMP act inh: 13; ADAM17 inh: 11*; Tn6 DDE FP: -12; ADAM10 inh: 46*; DDE Tn7 FP inh: -12; ADAM10 confirm: 1; ADAM17 counter: 0; ADAM10 counter: 21*; ADAM17 confirm: 11*

From PubChem BioAssay
